Insulin prom up: MIN6 insulin promoter up-regulation. MIN6 insulin promoter-GFP reporter, high-content imaging; hits give high values. actives 0.3% (n = 190,000). z-score at 5 µM;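 active = z-score above 3 at 5 µM with at least 500 cells counted in the well; inconclusive = wells under 500 cells, flagged as cytotoxic or low count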
Hsp70 activator: switches on Hsp70 transcription; HeLa Hsp70 promoter luciferase reporter, luminescence; scaled: vehicle 0, proteasome-inhibitor control 100%; activation, % at 10 µM; actives 0.04% (n = 200,000);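 active = activation above the mean across all tested compounds plus 3 SD, cutoff set per campaign, cut at about 5.5% in these data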;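 note: 100% = MG132 at 30 µM as the positive control and 0% = DMSO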
Wee1 stabilizer: blocks degradation of human Wee1 kinase; P30291; HeLa Luc-Wee1K328M stability, luciferase luminescence; 100% = proteasome inhibitor MG132 effect; reporter increase, % at 5 µM; actives 1.2% (n = 220,000); AID 1321;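 active = activation above the mean of all tested compounds plus 3 SD, set per screening run, cut at about 8.8% in these data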;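 note: cells exposed to compound for 20 h before luminescence read; 0% = DMSO alone and 100% = MG132 at 30 µM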
Target sequence (P30291 whole entry K328M): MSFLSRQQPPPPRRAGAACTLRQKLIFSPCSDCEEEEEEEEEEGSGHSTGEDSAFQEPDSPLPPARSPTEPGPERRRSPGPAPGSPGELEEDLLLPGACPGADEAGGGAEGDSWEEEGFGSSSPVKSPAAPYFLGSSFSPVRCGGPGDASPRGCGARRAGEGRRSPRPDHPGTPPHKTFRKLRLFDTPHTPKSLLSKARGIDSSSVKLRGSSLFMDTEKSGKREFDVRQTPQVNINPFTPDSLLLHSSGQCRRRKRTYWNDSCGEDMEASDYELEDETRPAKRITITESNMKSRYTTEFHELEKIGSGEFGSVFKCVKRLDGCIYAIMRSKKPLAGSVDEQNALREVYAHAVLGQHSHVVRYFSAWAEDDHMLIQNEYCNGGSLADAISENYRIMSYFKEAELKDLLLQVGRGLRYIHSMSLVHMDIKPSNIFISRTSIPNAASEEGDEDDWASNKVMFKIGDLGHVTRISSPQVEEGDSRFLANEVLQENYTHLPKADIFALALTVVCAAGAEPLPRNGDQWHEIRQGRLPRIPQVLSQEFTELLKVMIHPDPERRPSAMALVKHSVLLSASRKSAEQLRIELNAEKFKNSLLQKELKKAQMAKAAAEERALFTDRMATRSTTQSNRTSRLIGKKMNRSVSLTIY
MDM2 E3 inh: Mdm2 E3 ligase (human) inhibition | cell-based MDM2 ubiquitination luciferase reporter, 2 h; 0 = plate control, 100 = twice control, blank-subtracted | actives 0.11% (n = 210,000) | Q00987 | signal enhancement, % at 5 µM;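 active = signal enhancement of 30% or more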;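 note: luminescence tracks abundance of the self-degrading MDM2-luciferase fusion protein; higher signal means inhibition of MDM2 E3 ligase activity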
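Assay system: mammalian cells stably expressing self-ubiquitinating, self-degrading MDM2 E3–luciferase fusion. Quantity: 2000 cells in each well. Medium: DMEM culture medium. Compound dosing: single-point 5 µM. Timing: cell settling 4 h, compound treatment 2 h, both 37 °C. Technique: luciferase luminescence. Read-out basis: percent signal gain over controls, blank-subtracted. Benchmarks: plate controls and plate blanks.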
Insulin prom inh: TRM-6 insulin promoter activity inhibition. inhibition, % at 2 µM. TRM-6 cells (human fetal islet line), insulin promoter-eGFP reporter, imaging; reporter expression induced with tamoxifen. actives 0.9% (n = 130,000);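 active = inhibition above the mean plus 3 SD, with well images judged a real hit on visual review, cut at about 60% in these data, passing the limit was not always enough; inconclusive = inhibition over the cutoff but images rejected on review; inactive = inhibition not above the cutoff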
RBBP9 inhibitor: inhibitors of human serine hydrolase RBBP9. AID 1515. O75884. inhibition, % at 7.94 µM. actives 0.2% (n = 220,000). recombinant RBBP9, FP-Rh probe fluorescence polarization;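 active = inhibition above the campaign mean of all tested compounds plus 3 SD, cut at about 14% in these data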;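 note: plate controls were DMSO wells with RBBP9 for no effect and wells lacking RBBP9 protein for full effect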
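Measured by: FP readout at 525/598 nm; material: recombinant human RBBP9; also added: Serine-hydrolase probe FP-Rh, 375 nM pre-mixing; medium: Tris buffer pH 8.0, NaCl, Pluronic; replication: one well per compound; doses: one concentration, 7.94 µM nominal, 0.794% DMSO; timing: preincubation 30 min plus labeling 45 min at 25 °C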
Hsp70 act dose: dose-dependent Hsp70 transcriptional activation | actives 10% (n = 70) | shares compounds with Hsp70 activator | HeLa hsp70.1pr-luc reporter, luciferase luminescence | calls only at 99 µM;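 active = over 50% activation at some tested dose; inactive = under 50% activation at every tested dose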
Wee1 stab conf: confirmation of human Wee1 degradation inhibitors. shares compounds with Wee1 stabilizer. activation, % at 5 µM. HeLa Luc-Wee1K328M degradation, luminescence; vehicle 0%, proteasome-blocked wells 100%. actives 4% (n = 1,100). AID 1410; in the data active = activation above about 8.9%
RBBP9 confirm: human RBBP9 inhibition, confirmation; shares compounds with RBBP9 inhibitor; recombinant RBBP9, FP-Rh probe fluorescence polarization; inhibition, % at 7.94 µM; actives 36% (n = 410); AID 1537;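 active = inhibition above the hit cutoff derived for the primary screen, cut at about 15% in these data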;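 note: 0% = RBBP9 with DMSO and 100% = wells lacking RBBP9 protein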
Numbers without * were called inactive; i = inactive; ? = inconclusive; nt = not tested or not shown; + = active, no number. The list is not random: actives were taken first. Their share in the collection is about 2.2%.

SMILES	Insulin prom up	Hsp70 activator	Wee1 stabilizer	MDM2 E3 inh	Insulin prom inh	RBBP9 inhibitor	Wee1 stab conf	others
N#CC1=C(N)SC(N)=C(C#N)C1c1ccnc2ccccc12	0.19	0	-3	-9	-11	-11	nt
COc1cccc(CC2(CO)CCN(Cc3ccc(NC(C)=O)cc3)CC2)c1	nt	0	22*	-10	nt	-7	-2
CN(Cc1ccsc1)C(=O)CCc1nnc(CCCc2ccccc2)o1	-0.12	0	11*	-1	nt	3	2
CC(C)C(=O)N1CCN(c2ccc(NC(=O)c3ccc([N+](=O)[O-])o3)cc2Cl)CC1	0.26	74*	6	-5	i	-4	nt	Hsp70 act dose=i
Cc1ccc(C(=O)NNC(=S)NC(=O)COc2ccccc2)cc1	-0.17	0	14*	-5	11	-5	3
Cc1ccc(OCCC(=O)O)cc1	0.33	nt	0	-10	nt	-2	nt
C(=N\Nc1nc2ccccc2s1)/c1cccs1	-0.9	0	14*	-12	nt	-4	5
Cn1c(CNc2ccc(Cl)cc2)nc2ccccc21	1.1	0	13*	1	-6	5	8
CCN(CC)S(=O)(=O)c1cccc(NC2=NCCCCC2)c1	0.27	nt	1	-5	nt	-7	nt
O=C(CSc1nc2[nH]ncc2c(=O)n1-c1ccccc1)N1CCCCCC1	0.28	0	12*	-9	nt	-5	2
Cn1cc(C(=O)c2ccc(Cl)cc2)cc1-c1nc2ccccc2n1C	-1.2	0	1	-20	nt	-3	nt
Cc1ccc(NC(=O)Cc2nnc(SCC(=O)c3ccc(Br)cc3)n2C)cc1Cl	0.62	0	-2	-4	-8	-6	nt
Cn1c(CCN2CCOCC2)nc2cc(NC(=O)COc3ccc(Cl)cc3)ccc21	-0.53	8.7*	-3	-5	nt	8	nt	Hsp70 act dose=i
O=C1/C(=C/c2ccncc2)CCc2ccccc21	-1.1	nt	2	-20	nt	-4	nt
CCOC(=O)c1ccc2ncc(C(=O)OCC)c(NCCN(C)C)c2c1	nt	0	21*	nt	nt	-1	1
CCC1=C(OC(=O)N(CC)CC)N2C(=O)OC(=NCCOC)[C@]2(Cc2ccccc2)[C@H]2C1=CC[C@H]1C(=O)N(C)C(=O)[C@H]12	0.25	nt	nt	8	nt	nt	nt
COc1ccc(CCNC(=O)COC(=O)C2CC2)cc1	0	0	1	-90	nt	-10	nt
O=C(NCc1ccc(S(=O)(=O)Nc2ccccc2Cl)s1)c1ccccc1	0.33	nt	-1	-20	nt	-1	nt
O=[N+]([O-])c1cc(Cl)ccc1Sc1cccc2cccnc12	-0.75	0	3	-31	-8	-6	nt
Cc1ccc(/C=C/C(=O)Nc2ccc([N+](=O)[O-])cc2)o1	?	0	0	-58	-13	-4	nt
O=C(Nc1ccc(CN2CCS(=O)(=O)CC2)cc1)c1ccc(Cl)cc1	0.54	nt	11*	-5	nt	-2	0
CC(=O)Nc1ccc2nc(NC(=O)c3cccs3)sc2c1	-0.49	nt	11*	nt	nt	-1	1
C=CS(=O)(=O)c1ccc(Oc2ccc(S(=O)(=O)C=C)cc2)cc1	0.72	48*	15*	64*	-106	-9	14*	Hsp70 act dose=i
COc1ccc(C(=O)COC(=O)c2ccc(NC(C)=O)cc2)cc1[N+](=O)[O-]	0.86	0	-2	-8	nt	-1	nt
COc1ccc(NC(=O)/C(Cl)=C(/Cl)S(=O)Cc2ccccc2)cn1 (stereo not given)	-1.2	22*	17*	-5	nt	1	25*	Hsp70 act dose=i
SMILES	Insulin prom up	Hsp70 activator	Wee1 stabilizer	MDM2 E3 inh	Insulin prom inh	RBBP9 inhibitor	Wee1 stab conf	others
O=C(CCC1CCCCC1)NCc1ccccn1	1.2	0	2	-6	18	3	nt
COc1ccc(-c2cn3ccccc3n2)cc1	-0.13	nt	5	-46	nt	-7	nt
O=C(Oc1cccc(NC(=O)c2ccco2)c1)c1cccc(S(=O)(=O)N2CCCCC2)c1	-0.05	0	2	-15	-45	-13	nt
Cc1ccc(Nc2cc(C)nn2-c2nc(C)cc(=O)[nH]2)cc1	-3.5	90*	129*	-12	19	2	123*	Hsp70 act dose=i
NC(=O)c1ccc(NC(=O)c2ccc(CN3CCOCC3)cc2)cc1	0.32	0	1	-8	-11	-1	nt
COC(=O)c1ccc(COc2ncnc3sccc23)cc1	0.13	0	1	-5	nt	5	nt
CCOC(=O)C1CCN(S(=O)(=O)c2ccc(C(C)=O)cc2)CC1	0.21	0	6	-5	-117	-7	nt
Cc1ccc(/C=N/NC(=O)c2ccc3c(c2)OCCO3)s1	0.71	nt	12*	-34	nt	-10	11*
O=[N+]([O-])c1ccccc1C1Nc2cccc3cccc(c23)N1	-0.01	30*	3	14	35	32*	nt	Hsp70 act dose=i;RBBP9 confirm=27*
Cc1cc(Cl)n2c(nc3ccccc32)c1C#N	?	9.7*	0	-22	-167	-4	nt	Hsp70 act dose=i
CCCC(=O)N1CCN(c2ccc(NC(=O)c3ccc([N+](=O)[O-])o3)cc2Cl)CC1	0.26	35*	1	-16	nt	4	nt	Hsp70 act dose=i
CCCCCCc1cc2cc(C(N)=O)c(=N)oc2cc1O	1.1	0	-1	-21	12	-6	nt
O=C(Nc1ccc(N2CCN(C(=O)c3ccccc3)CC2)cc1)c1ccc([N+](=O)[O-])o1	nt	32*	9	-6	nt	-5	nt	Hsp70 act dose=i
CN1N=C(C(=O)N2CCc3c([nH]c4ccccc34)C2c2ccccc2Cl)CCC1=O (stereo not given)	-1.6	0	12*	2	nt	-5	2
CN(Cc1cc2ccccc2[nH]c1=O)S(C)(=O)=O	-0.03	0	13*	-2	-75	1	-1
COc1ccc2c(COC(=O)CC3Sc4ccccc4NC3=O)cc(=O)oc2c1 (stereo not given)	nt	0	11*	2	27	-7	1
CN(Cc1nccn1C)C(=O)CC1C(=O)NCCN1Cc1cccc(Oc2ccccc2)c1 (stereo not given)	1.1	0	12*	-5	nt	-4	1
CCn1c(CSc2nc(C)cc(C)n2)nnc1SCC(=O)N1CCCc2ccccc21	0.17	0	14*	-24	nt	-9	1

Source: PubChem (several laboratories)
